Measured values: ChEMBL document CHEMBL1138799, “4-benzyl- and 4-benzoyl-3-dimethylaminopyridin-2(1H)-ones, a new family of potent anti-HIV agents: optimization and in vitro evaluation against clinically important HIV mutant strains” (J Med Chem, 2004)

What was measured:
[1] = tested on: Human immunodeficiency virus 1; assay: Inhibitory activity against wild type HIV-1 LAI cell line; format: functional, organism-based; conditions: Human immunodeficiency virus 1, LAI
In short: (§1)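 MT4 human T-lymphoblastoid cells were grown in RPMI 1640 with 10% fetal calf serum and antibiotics at 37 °C and 5% CO2. A compound concentration series was combined with HIV-1 LAI at 200 CCID50/well and 30 000 cells/well. Mock-infected cultures with the same concentrations were run in parallel to measure cytotoxicity. After 5 days, cell viability was read by MTT colorimetry. EC50 is the concentration giving 50% infection versus the drug-free control.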

[2] = tested on: Human immunodeficiency virus 1; assay: Selectivity index of cytotoxic activity (CC50) to inhibitory activity (IC50) relative to LAI cell line; format: functional; in short: as §1
[3] = tested on: Human immunodeficiency virus 1; assay: Inhibitory activity against HIV-1 mutant strain 181C; format: functional, organism-based
In short: (§2)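 Mutant HIV-1 made by recombining mutant PR-RT sequence into a PR-RT-deleted HXB2 proviral clone. Serial compound concentrations plated, then virus (200 CCID50/well) and MT4 cells (30 000 cells/well; RPMI 1640, 10% FCS) added; 5 days at 37 °C, 5% CO2; viability read by MTT. EC50 = concentration giving 50% infection versus drug-free control; mock-infected cultures run in parallel for toxicity.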

[4] = tested on: Human immunodeficiency virus 1; assay: Inhibitory activity against HIV-1 mutant strain 188L; format: functional, organism-based; in short: as §2
[5] = tested on: Human immunodeficiency virus 1; assay: Inhibitory activity against HIV-1 mutant strain 103N; format: functional, organism-based; in short: as §2

Row | Compound | IC50 [1] [nM] | Selectivity index [2] | IC50 [3] [nM] | IC50 [4] [nM] | IC50 [5] [nM]
1 | CC/C=C/c1cccc(C(=O)c2c(CC)c(C)nc(O)c2N(C)C)c1 | 50 | 1260 | – | – | –
2 | CCc1c(C)nc(O)c(N(C)C)c1C(=O)c1ccc(C#N)cc1 | 3160 | 32 | – | – | –
3 | CCc1c(C)nc(O)c(N(C)C)c1C(=O)c1cccc(/C=C(\C#N)c2ccccc2)c1 | 1000 | 16 | – | – | –
4 | CCc1c(C)nc(O)c(N(C)C)c1Cc1cccc(C)c1 | 2 | 39900 | 60 | 1000 | 20
5 | CCc1c(C)nc(O)c(N(C)C)c1Cc1ccnc2ccccc12 | 5010 | 20 | 63000 | – | 79400
6 | CCc1c(C)nc(O)c(N(C)C)c1Cc1cccc(F)c1 | 2 | 39800 | 160 | 1580 | 60
7 | CCc1c(C)nc(O)c(N(C)C)c1Cc1ccccc1Br | 6 | 15900 | 130 | 1990 | 250
8 | CCc1c(C)nc(O)c(N(C)C)c1C(=O)c1ccc(C)o1 | 10 | 10000 | 1580 | 50100 | 250
9 | CCc1c(C)nc(O)c(N(C)C)c1C(=O)c1cccc(/C=C\c2ccccn2)c1 | 1580 | 63 | – | – | –
10 | CCc1c(C)nc(O)c(N(C)C)c1C(=O)c1cccc(N(C)C)c1 | 390 | 251 | – | – | –
11 | CCc1c(C)nc(O)c(N(C)C)c1C(=O)c1cccc(/C=C/c2ccccc2)c1 | 250 | 398 | – | – | –
12 | CCc1c(C)nc(O)c(N(C)C)c1Cc1ccc(Br)cc1 | 1580 | 63 | – | – | –
13 | CCc1c(C)nc(O)c(N(C)C)c1C(=O)c1cccc(/C=C(\C#N)c2cccnc2)c1 | 60 | 200 | – | – | –
14 | CCc1c(C)nc(O)c(N(C)C)c1C(=O)c1cccc(CN)c1 | 390 | 251 | – | – | –
15 | CCc1c(C)nc(O)c(N(C)C)c1Cc1ccccc1C | 20 | 3980 | 1000 | 7940 | 1250
16 | CCc1c(C)nc(O)c(N(C)C)c1C(=O)c1cccc(/C=C\Cc2ccccc2)c1 | 1580 | 32 | – | – | –
17 | CCc1c(C)nc(O)c(N(C)C)c1C(=O)c1cccc(CCC#N)c1 | 3 | 31600 | 250 | 1990 | 10
18 | CCc1c(C)nc(O)c(N(C)C)c1C(=O)c1cccc(/C=C/c2ccco2)c1 | 20 | 5010 | – | – | –
19 | CCc1c(C)nc(O)c(N(C)C)c1C(=O)c1cccc(CNC(C)=O)c1 | 390 | 251 | – | – | –
20 | CCc1c(C)nc(O)c(N(C)C)c1C(=O)c1cccc(-c2cccnc2)c1 | 6 | 126 | 10000 | 10000 | 50
21 | CCc1c(C)nc(O)c(N(C)C)c1C(=O)c1cccc(-c2ccccc2)c1 | 390 | 251 | – | – | –
22 | C=Cc1cccc(C(=O)c2c(CC)c(C)nc(O)c2N(C)C)c1 | 2 | 12600 | 630 | 790 | 30
23 | CCc1c(C)nc(O)c(N(C)C)c1Cc1cccc(Br)c1 | 4 | 25100 | 6 | 2510 | 100

Row | Compound | IC50 [1] [nM] | Selectivity index [2] | IC50 [3] [nM] | IC50 [4] [nM] | IC50 [5] [nM]
24 | CCc1c(C)nc(O)c(N(C)C)c1C(=O)c1cccc(/C=C/c2ccccn2)c1 | 70 | 1260 | – | – | –
25 | CCc1c(C)nc(O)c(N(C)C)c1C(=O)c1cccc(COc2ccccc2)c1 | 30 | 2510 | – | – | –
26 | CCc1c(C)nc(O)c(N(C)C)c1C(=O)c1cccc(/C=C\c2cnccn2)c1 | 190 | 501 | – | – | –
27 | CCc1c(C)nc(O)c(N(C)C)c1Cc1ccc(Cl)cc1 | 190 | 50 | 6310 | – | –
28 | CCc1c(C)nc(O)c(N(C)C)c1C(=O)c1cccc(/C=C\c2ccccc2)c1 | 1250 | 79 | – | – | –
29 | CCc1c(C)nc(O)c(N(C)C)c1C(=O)c1cccc(/C=C/c2nccs2)c1 | 30 | 3160 | – | – | –
30 | CCc1c(C)nc(O)c(N(C)C)c1C(=O)c1cccc(C#Cc2ccccc2)c1 | 150 | 631 | – | – | –
31 | CCNC(=O)Nc1cccc(C(=O)c2c(CC)c(C)nc(O)c2N(C)C)c1 | 1990 | 50 | – | – | –
32 | CCc1c(C)nc(O)c(N(C)C)c1C(=O)c1cccc(/C=C/c2ccncc2)c1 | 10 | 10000 | – | – | –
33 | CCc1c(C)nc(O)c(N(C)C)c1Cc1nccn1C | 100000 | 1 | – | 100000 | –
34 | CCc1c(C)nc(O)c(N(C)C)c1C(=O)c1cccc(/C=C\c2nccs2)c1 | 150 | 501 | – | – | –
35 | CCOC(=O)/C(C#N)=C\c1cccc(C(=O)c2c(CC)c(C)nc(O)c2N(C)C)c1 | 150 | 631 | – | – | –
36 | CCc1c(C)nc(O)c(N(C)C)c1C(=O)c1cccc(N(CC)CC)c1 | 1990 | 50 | – | – | –
37 | CCc1c(C)nc(O)c(N(C)C)c1C(=O)c1cccc(-c2nccs2)c1 | 250 | 40 | – | – | –
38 | CCc1c(C)nc(O)c(N(C)C)c1C(=O)c1cccc(/C=C(\C)C#N)c1 | 1 | 6310 | – | 630 | –
39 | CCc1c(C)nc(O)c(N(C)C)c1C(=O)c1cccc(/C=C\c2ccco2)c1 | 60 | 794 | – | – | –
40 | CCOc1cccc(Cc2c(CC)c(C)nc(O)c2N(C)C)c1 | 10 | 794 | – | – | –
41 | CCc1c(C)nc(O)c(N(C)C)c1C(=O)c1cccc(C(C)O)c1 (stereo not drawn) | 50 | 2000 | – | – | –
42 | CCc1c(C)nc(O)c(N(C)C)c1Cc1ccc(C)cc1C | 10000 | 10 | 100000 | – | 100000
43 | CCc1c(C)nc(O)c(N(C)C)c1C(=O)c1cccc(C=C(C#N)C#N)c1 | 10 | 3980 | – | – | –
44 | CCc1c(C)nc(O)c(N(C)C)c1C(=O)c1c(F)cccc1F | 50 | 2000 | – | – | –
45 | CCc1c(C)nc(O)c(N(C)C)c1C(=O)c1cccc(-n2cccc2)c1 | 70 | 631 | – | – | –
46 | CCc1c(C)nc(O)c(N(C)C)c1Cc1ccc(C)cc1 | 310 | 316 | 10000 | – | 12600

Row | Compound | IC50 [1] [nM] | Selectivity index [2] | IC50 [3] [nM] | IC50 [4] [nM] | IC50 [5] [nM]
47 | CCc1c(C)nc(O)c(N(C)C)c1Cc1ccc(N(C)C)cc1 | 1250 | 8 | 10000 | – | 10000
48 | CCc1c(C)nc(O)c(N(C)C)c1Cc1cccc(C)c1C | 100 | 200 | 2510 | – | 2510
49 | CCc1c(C)nc(O)c(N(C)C)c1Cc1ccc(C(F)(F)F)cc1 | 1580 | 6 | 10000 | – | 10000
50 | CCc1c(C)nc(O)c(N(C)C)c1C(=O)c1cccc(/C=C/c2ccsc2)c1 | 100 | 1000 | – | – | –
51 | CCc1c(C)nc(O)c(N(C)C)c1C(=O)c1cccc(NC(C)=O)c1 | 120 | 794 | – | – | –
52 | CCc1c(C)nc(O)c(N(C)C)c1Cc1nccs1 | 60 | 1580 | 500 | – | 1990
53 | CCc1c(C)nc(O)c(N(C)C)c1Cc1c(C)cc(C)cc1C | 10000 | 1 | 10000 | – | 10000
54 | CCc1c(C)nc(O)c(N(C)C)c1Cc1ccc(-c2ccccc2)cc1 | 3980 | 3 | 10000 | – | 10000
55 | CCc1c(C)nc(O)c(N(C)C)c1Cc1ccc(OC)c(C)c1 | 390 | 251 | – | – | –
56 | CCc1c(C)nc(O)c(N(C)C)c1C(=O)c1cccc(/C=C/c2cccs2)c1 | 70 | 1260 | – | – | –
57 | CCc1c(C)nc(O)c(N(C)C)c1C(=O)c1cccc(C)c1 | 2 | 39800 | – | 1990 | –
58 | CCc1c(C)nc(O)c(N(C)C)c1C(=O)c1cccc(/C=C/c2cccn2C)c1 | 310 | 158 | – | – | –
59 | CCc1c(C)nc(O)c(N(C)C)c1C(=O)c1cc(F)cc(C(F)(F)F)c1 | 3 | 31600 | – | – | –
60 | CCc1c(C)nc(O)c(N(C)C)c1C(=O)c1cccc(-c2ccco2)c1 | 60 | 158 | – | – | –
61 | CCc1c(C)nc(O)c(N(C)C)c1C(=O)c1cccc(/C=C\c2cccnc2)c1 | 70 | 631 | – | – | –
62 | CCc1c(C)nc(O)c(N(C)C)c1C(=O)c1cccc(NS(C)(=O)=O)c1 | 1000 | 100 | – | – | –
63 | CCc1c(C)nc(O)c(N(C)C)c1C(=O)c1cccc(/C=C\c2ccncc2)c1 | 60 | 794 | – | – | –
64 | CCc1c(C)nc(O)c(N(C)C)c1C(=O)c1cccc(/C=C(\C#N)c2cccs2)c1 | 190 | 126 | – | – | –
65 | CCc1c(C)nc(O)c(N(C)C)c1C(=O)c1cccc(N2CCCC2=O)c1 | 40 | 2510 | – | – | –
66 | CCc1c(C)nc(O)c(N(C)C)c1C(=O)c1cccc(/C=C/c2ccoc2)c1 | 70 | 631 | – | – | –
67 | CCc1c(C)nc(O)c(N(C)C)c1Cc1cc(C)ccc1C | 150 | 631 | – | – | 1990
68 | CCc1c(C)nc(O)c(N(C)C)c1Cc1ccc(C)c(C)c1 | 40 | 2510 | 400 | – | 1000
